# Assay results published in ChEMBL document CHEMBL1275598, “In vitro activity of ceftaroline against community-associated methicillin-resistant, vancomycin-intermediate, vancomycin-resistant, and daptomycin-nonsusceptible Staphylococcus aureus isolates” (2010).
# Columns and labels:
# Assay type in all cases: functional
# [1] = tested on: Staphylococcus aureus; assay: Antimicrobial activity against community-acquired methicillin-resistant Staphylococcus aureus by microdilution method
# In short: (§1)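 MIC by broth microdilution in cation-adjusted Mueller-Hinton broth, following CLSI guidelines; antibiotic powders reconstituted per CLSI. Read visually as the lowest drug concentration well with no visible growth. S. aureus ATCC 29213 and E. faecalis ATCC 29212 served as control strains. CA-MRSA: hospital patients culture-positive within 48 h of admission. DNSSA: patient blood isolates. VISA: obtained from the NARSA program.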
# [2] = tested on: Staphylococcus aureus; assay: Bactericidal activity against vancomycin-resistant Staphylococcus aureus assessed as antibiotic concentration that reduced the number of viable cells by =>99.9% by colony count method; details: for MBC: Staphylococcus aureus
# In short: (§2)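 MBC per CLSI following microdilution in cation-adjusted Mueller-Hinton broth. Defined as the concentration giving ≥99.9% reduction in viable cells, judged from colony counts of the growth control well against Pearson rejection-value tables. CA-MRSA isolates were hospital patients' isolates with positive MRSA culture within 48 h of admission.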
# [3] = tested on: Staphylococcus aureus; assay: Bactericidal activity against community-acquired methicillin-resistant Staphylococcus aureus assessed as antibiotic concentration that reduced the number of viable cells by =>99.9% by colony count method; details: for MBC: Staphylococcus aureus; in short: as §2
# [4] = tested on: Staphylococcus aureus; assay: Antimicrobial activity against vancomycin-intermediate Staphylococcus aureus by microdilution method
# In short: (§3)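 Broth microdilution per CLSI in cation-adjusted Mueller-Hinton broth. Antibiotic powders were reconstituted per CLSI. The MIC was read visually as the lowest drug concentration with no visible growth. S. aureus ATCC 29213 and E. faecalis ATCC 29212 served as control strains. VISA and VRSA isolates came from the NARSA program.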
# [5] = tested on: Staphylococcus aureus; assay: Antimicrobial activity against vancomycin-intermediate Staphylococcus aureus assessed as susceptible isolates by microdilution method
# In short: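 CLSI broth microdilution in cation-adjusted Mueller-Hinton broth. MIC is the lowest concentration well with no visible growth, read by eye. Isolates were classed susceptible from CLSI breakpoints. S. aureus ATCC 29213 and E. faecalis ATCC 29212 were used as MIC control strains.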
# [6] = tested on: Staphylococcus aureus; assay: Bactericidal activity against vancomycin-intermediate Staphylococcus aureus assessed as antibiotic concentration that reduced the number of viable cells by =>99.9% by colony count method; details: for MBC: Staphylococcus aureus
# In short: (§4)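 MBC per CLSI guidelines. It was taken as the antibiotic concentration giving ≥99.9% reduction in viable cells, based on colony counts from the growth control well and rejection values from Pearson's tables.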
# [7] = tested on: Staphylococcus aureus; assay: Antimicrobial activity against daptomycin-nonsusceptible Staphylococcus aureus by microdilution method; in short: as §1
# [8] = tested on: Staphylococcus aureus; assay: Antimicrobial activity against daptomycin-nonsusceptible Staphylococcus aureus assessed as susceptible isolates by microdilution method
# In short: (§5)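 MICs by CLSI broth microdilution in cation-adjusted Mueller-Hinton broth, read visually as the lowest concentration with no visible growth. Percentages of susceptible or resistant isolates assigned using CLSI breakpoints. Isolates: CA-MRSA (n = 92, positive within 48 h of admission) and DNSSA (n = 7, blood).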
# [9] = tested on: Staphylococcus aureus; assay: Antimicrobial activity against vancomycin-resistant Staphylococcus aureus by microdilution method; in short: as §3
# [10] = tested on: Staphylococcus aureus; assay: Bactericidal activity against daptomycin-nonsusceptible Staphylococcus aureus assessed as antibiotic concentration that reduced the number of viable cells by =>99.9% by colony count method; in short: as §4
# [11] = tested on: Staphylococcus aureus; assay: Antimicrobial activity against vancomycin intermediate Staphylococcus aureus NRS-17 expressing SCCmec type 2 element by microdilution method; in short: as §1
# [12] = tested on: Staphylococcus aureus; assay: Antimicrobial activity against vancomycin intermediate Staphylococcus aureus NRS-19 expressing SCCmec type 2 element by microdilution method; in short: as §1
# [13] = tested on: Staphylococcus aureus; assay: Antimicrobial activity against vancomycin intermediate Staphylococcus aureus NRS-22 expressing SCCmec type 2 element by microdilution method; in short: as §1
# [14] = tested on: Staphylococcus aureus; assay: Antimicrobial activity against vancomycin intermediate Staphylococcus aureus NRS-26 expressing SCCmec type 2 element by microdilution method; in short: as §1
# [15] = tested on: Staphylococcus aureus; assay: Antimicrobial activity against vancomycin intermediate Staphylococcus aureus NRS-27 expressing SCCmec type 2 element by microdilution method; in short: as §1
# [16] = tested on: Staphylococcus aureus; assay: Antimicrobial activity against vancomycin intermediate Staphylococcus aureus NRS-68 expressing SCCmec type 2 element by microdilution method; in short: as §1
# [17] = tested on: Staphylococcus aureus; assay: Antimicrobial activity against vancomycin intermediate Staphylococcus aureus NRS-73 expressing SCCmec type 4d element by microdilution method; in short: as §1
# [18] = tested on: Staphylococcus aureus; assay: Antimicrobial activity against vancomycin intermediate Staphylococcus aureus NRS-118 expressing SCCmec type 1 element by microdilution method; in short: as §1
# [19] = tested on: Staphylococcus aureus; assay: Antimicrobial activity against vancomycin intermediate Staphylococcus aureus NRS-402 expressing SCCmec type 2 element by microdilution method; in short: as §1
# [20] = tested on: Staphylococcus aureus; assay: Antimicrobial activity against vancomycin intermediate Staphylococcus aureus NRS-403 expressing SCCmec type 2 element by microdilution method; in short: as §1
# [21] = tested on: Staphylococcus aureus; assay: Antimicrobial activity against vancomycin resistant Staphylococcus aureus VRS-7 expressing SCCmec element by microdilution method; in short: as §3
# [22] = tested on: Staphylococcus aureus; assay: Antimicrobial activity against vancomycin resistant Staphylococcus aureus VRS-8 expressing SCCmec element by microdilution method; in short: as §3
# [23] = tested on: Staphylococcus aureus; assay: Antimicrobial activity against vancomycin resistant Staphylococcus aureus VRS-9 expressing SCCmec type 2 element by microdilution method; in short: as §3
# [24] = tested on: Staphylococcus aureus; assay: Antimicrobial activity against vancomycin resistant Staphylococcus aureus VRS-10 expressing SCCmec type 2 element by microdilution method; in short: as §3
# [25] = tested on: Staphylococcus aureus; assay: Antimicrobial activity against community-acquired methicillin-resistant Staphylococcus aureus assessed as susceptible isolates by microdilution method; in short: as §5
# [26] = tested on: Staphylococcus aureus; assay: Antimicrobial activity against community-acquired methicillin-resistant Staphylococcus aureus assessed as resistant isolates by microdilution method; in short: as §5
# [27] = tested on: Staphylococcus aureus; assay: Antimicrobial activity against vancomycin-intermediate Staphylococcus aureus assessed as resistant isolates by microdilution method
# In short: (§6)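 CLSI broth microdilution MICs in cation-adjusted Mueller-Hinton broth, read visually as the lowest concentration with no visible growth. Percent of isolates classed susceptible or resistant was assigned using CLSI breakpoints.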
# [28] = tested on: Staphylococcus aureus; assay: Antimicrobial activity against vancomycin-resistant Staphylococcus aureus assessed as resistant isolates by microdilution method; in short: as §6
# [29] = tested on: Staphylococcus aureus; assay: Antimicrobial activity against daptomycin-nonsusceptible Staphylococcus aureus assessed as resistant isolates by microdilution method; in short: as §5
# [30] = tested on: Staphylococcus aureus; assay: Antimicrobial activity against vancomycin-resistant Staphylococcus aureus assessed as susceptible isolates by microdilution method; in short: as §6
# [31] = tested on: Staphylococcus aureus; assay: Antimicrobial activity against vancomycin intermediate Staphylococcus aureus NRS-3 expressing SCCmec type 2 element by microdilution method; in short: as §1
# [32] = tested on: Staphylococcus aureus; assay: Antimicrobial activity against vancomycin intermediate Staphylococcus aureus NRS-404 expressing SCCmec type 2 element by microdilution method; in short: as §1
# [33] = tested on: Staphylococcus aureus; assay: Antimicrobial activity against vancomycin resistant Staphylococcus aureus VRS-1 expressing SCCmec type 2 element by microdilution method; in short: as §3
# [34] = tested on: Staphylococcus aureus; assay: Antimicrobial activity against vancomycin resistant Staphylococcus aureus VRS-2 expressing SCCmec type 2 element by microdilution method; in short: as §3
# [35] = tested on: Staphylococcus aureus; assay: Antimicrobial activity against vancomycin resistant Staphylococcus aureus VRS-3 expressing SCCmec type 4 element by microdilution method; in short: as §3
# [36] = tested on: Staphylococcus aureus; assay: Antimicrobial activity against vancomycin resistant Staphylococcus aureus VRS-4 expressing SCCmec type 4 element by microdilution method; in short: as §3
# [37] = tested on: Staphylococcus aureus; assay: Antimicrobial activity against vancomycin resistant Staphylococcus aureus VRS-5 expressing SCCmec type 2 element by microdilution method; in short: as §3
# [38] = tested on: Staphylococcus aureus; assay: Antimicrobial activity against vancomycin resistant Staphylococcus aureus VRS-6 expressing SCCmec type 2 element by microdilution method; in short: as §3
smiles,measurement,setting,value
CC(=O)NC[C@H]1CN(c2ccc(N3CCOCC3)c(F)c2)C(=O)O1 [LINEZOLID],MIC50,[1],2 µg/mL
same,MIC90,[1],2 µg/mL
same,MBC,[2],> 8 µg/mL
same,MBC,[3],> 4 µg/mL
same,MIC50,[4],2 µg/mL
same,MIC90,[4],2 µg/mL
same,Activity,[5],100%
same,MBC50,[6],4 µg/mL
same,MBC90,[6],>8 µg/mL
same,MBC,[6],> 1 µg/mL
same,MIC,[7],1 µg/mL
same,MIC50,[7]; Staphylococcus aureus,2 µg/mL
same,MIC,"[7]; Staphylococcus aureus, read-out: MIC",1.48 µg/mL
same,Activity,[8],100%
same,MIC50,[9],2 µg/mL
same,MIC90,[9],2 µg/mL
same,MBC50,[10],>8 µg/mL
same,MIC,[11],1 µg/mL
same,MIC,[12],1 µg/mL
same,MIC,[13],1 µg/mL
same,MIC,[14],1 µg/mL
same,MIC,[15],1 µg/mL
same,MIC,[16],1 µg/mL
same,MIC,[17],1 µg/mL
same,MIC,[18],1 µg/mL
same,MIC,[19],0.5 µg/mL
same,MIC,[20],1 µg/mL
same,MIC,[21],1 µg/mL
same,MIC,[22],1 µg/mL
same,MIC,[23],1 µg/mL
CN[C@H](CC(C)C)C(=O)N[C@H]1C(=O)N[C@@H](CC(N)=O)C(=O)N[C@H]2C(=O)N[C@H]3C(=O)N[C@H](C(=O)N[C@H](C(=O)O)c4cc(O)cc(O)c4-c4cc3ccc4O)[C@H](O)c3ccc(c(Cl)c3)Oc3cc2cc(c3O[C@@H]2O[C@H](CO)[C@@H](O)[C@H](O)[C@H]2O[C@H]2C[C@](C)(N)[C@H](O)[C@H](C)O2)Oc2ccc(cc2Cl)[C@H]1O [VANCOMYCIN],MIC,[24],> 64 µg/mL
same,MIC50,[1],1 µg/mL
same,MIC90,[1],1 µg/mL
same,Activity,[25],100%
same,Activity,[26],0%
same,MBC50,[2],>64 µg/mL
same,MBC90,[2],>64 µg/mL
same,MBC,[2],> 64 µg/mL
same,MBC50,[3],1 µg/mL
same,MBC90,[3],1 µg/mL
same,MBC,[3],0.5 µg/mL
same,MIC50,[4],4 µg/mL
same,MIC90,[4],8 µg/mL
same,Activity,[5],13%
same,Activity,[27],0%
same,Activity,[28],100%
same,MBC50,[6],4 µg/mL
same,MBC90,[6],8 µg/mL
same,MBC,[6],1 µg/mL
same,MIC50,[7]; Staphylococcus aureus,2 µg/mL
same,Activity,[8],100%
same,Activity,[29],0%
same,MIC50,[9],> 64 µg/mL
same,MIC90,[9],> 64 µg/mL
same,Activity,[30],0%
same,MBC50,[10],2 µg/mL
same,MBC,"[10]; Staphylococcus aureus, read-out: MBC",2 µg/mL
same,MIC,[31],8 µg/mL
same,MIC,[11],8 µg/mL
same,MIC,[18],8 µg/mL
same,MIC,[19],8 µg/mL
same,MIC,[32],8 µg/mL
same,MIC,[33],> 64 µg/mL
same,MIC,[34],32 µg/mL
same,MIC,[35],32 µg/mL
same,MIC,[36],> 64 µg/mL
same,MIC,[37],> 64 µg/mL
same,MIC,[38],> 64 µg/mL
same,MIC,[21],> 64 µg/mL
same,MIC,[22],> 64 µg/mL
same,MIC,[23],> 64 µg/mL
